Columns and labels:
[1] = organism: Sus scrofa; assay: Inhibition of porcine heart malate dehydrogenase assessed as reduction in enzyme inhibition at 3 times IC50 preincubated for 5 min followed by nicotinamide adenine dinucleotide addition and monitered for 90 sec in presence of 0.01% Triton-X100 by spectrophotometric method relative to control; format: tissue-based; design: scale not given: the % may be the effect or the level left
Procedure, shortened: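 After a 5 min room-temperature incubation, the rate was read over 90 s and compared with the negative control. The value is the percent change in inhibition with detergent; triplicate.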

[2] = biological target: T1, Angiotensin-converting enzyme 2 (Homo sapiens, UniProt Q9BYF1); assay: Inhibition of recombinant human ACE2 using MCA-Tyr-Val-Ala-Asp-Ala-Pro-Lys(DNP)-OH as substrate preincubated for 15 mins followed by substrate addition and measured upto 15 mins by fluorescence assay
T1 sequence (Q9BYF1 whole entry): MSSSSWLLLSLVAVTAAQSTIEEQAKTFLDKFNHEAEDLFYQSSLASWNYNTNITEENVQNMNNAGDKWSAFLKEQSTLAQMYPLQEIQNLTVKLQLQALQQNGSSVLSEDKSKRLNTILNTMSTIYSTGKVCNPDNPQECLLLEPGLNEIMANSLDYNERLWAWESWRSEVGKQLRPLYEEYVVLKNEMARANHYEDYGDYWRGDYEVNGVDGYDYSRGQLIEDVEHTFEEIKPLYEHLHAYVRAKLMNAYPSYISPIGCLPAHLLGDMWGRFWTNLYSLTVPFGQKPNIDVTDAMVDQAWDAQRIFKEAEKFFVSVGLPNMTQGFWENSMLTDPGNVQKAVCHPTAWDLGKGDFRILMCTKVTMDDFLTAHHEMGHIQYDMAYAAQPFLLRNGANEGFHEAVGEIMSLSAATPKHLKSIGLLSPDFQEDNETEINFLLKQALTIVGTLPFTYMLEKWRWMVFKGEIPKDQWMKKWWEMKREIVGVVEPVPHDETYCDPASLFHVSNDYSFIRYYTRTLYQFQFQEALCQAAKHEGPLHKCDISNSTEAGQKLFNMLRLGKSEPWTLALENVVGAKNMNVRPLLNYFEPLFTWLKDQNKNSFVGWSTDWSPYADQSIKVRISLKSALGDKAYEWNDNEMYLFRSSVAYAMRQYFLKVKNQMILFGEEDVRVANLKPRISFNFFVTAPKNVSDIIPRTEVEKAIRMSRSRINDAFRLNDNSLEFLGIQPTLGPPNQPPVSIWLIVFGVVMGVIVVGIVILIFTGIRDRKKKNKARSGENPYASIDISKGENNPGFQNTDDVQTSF

[3] = organism: Sus scrofa; assay: Inhibition of porcine heart malate dehydrogenase assessed as critical aggregation concentration preincubated for 5 min followed by nicotinamide adenine dinucleotide addition and monitered for 90 sec by spectrophotometric method; format: tissue-based
[4] = Inhibition of porcine heart malate dehydrogenase preincubated for 5 min followed by nicotinamide adenine dinucleotide addition and monitered for 90 sec by spectrophotometric method; format: tissue-based, Sus scrofa
Procedure, shortened: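 Porcine heart MDH was used at 2 nM final in 50 mM KPi pH 7 at room temperature. Compound was added from 100× DMSO stock (1% DMSO final) and incubated 5 min. Reactions were followed 90 s spectrophotometrically, with initial rates divided by the negative-control rate. Concentration–response used three replicates per concentration to give IC50 and Hill slope.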

[5] = Inhibition of SARS CoV2 C-terminal His6-tagged 3CL protease (3264 to 3569 residues) expressed in Escherichia coli BL21 DE3 using rr-K(MCA)-ATLQAIAS-K(DNP)-COOH preincubated for 1 hr followed by substrate addition and measured after 1 hr in presence of 0.05% Tween-20; design: species or system Severe acute respiratory syndrome coronavirus 2
Procedure, shortened: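 Purified recombinant 3CL-Pro at 50 nM final with quenched fluorogenic peptide at 10 μM final (KM), in 20 mM Tris, 150 mM NaCl, 1 mM EDTA, 1 mM DTT, 0.05% Tween-20, pH 7.4. Drug and enzyme were preincubated 1 h at 37 °C, then substrate was added and fluorescence followed 1 h.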

[6] = Inhibition of SARS-Cov2 N-terminal full-length MBP-tagged 3CL protease expressed in Escherichia coli using DABCYL-KTSAVLQSGFRKME-EDANS as substrate preincubated for 30 mins followed by substrate addition and measured after 3 hrs by fluorescence assay; design: species or system Severe acute respiratory syndrome coronavirus 2
[7] = Inhibition of SARS-COV2 N-terminal MBP-tagged 3CL protease using DABCYL-KTSAVLQSGFRKME-EDANS as substrate measured upto 30 mins by FRET assay; design: species or system Severe acute respiratory syndrome coronavirus 2
[8] = biological target: T1, Angiotensin-converting enzyme 2; assay: Inhibition of recombinant SARS-COV2 His-tagged S-RBD binding to recombinant human ACE2 expressed in HEK293T cells incubated for 0.5 hrs by alpha screen assay; format: cell-based
[9] = Inhibition of SARS-COV2 main protease; design: species or system Severe acute respiratory syndrome coronavirus 2

SMILES	Activity [1] [%]	IC50 [2] [µM]	CAC [3] [µM]	IC50 [4] [µM]	IC50 [5] [µM]	IC50 [6] [µM]	IC50 [7] [µM]	IC50 [8] [µM]	IC50 [9] [µM]
C[C@@H](NCCCc1cccc(C(F)(F)F)c1)c1cccc2ccccc12	81	28.2	53	74	–	–	–	–	–
COc1ccc(-c2ccc3cc(C(=O)O)ccc3c2)cc1C12CC3CC(CC(C3)C1)C2	77	–	9.2	14	–	–	–	–	–
O=C(O)c1cccc(CN2C(=O)/C(=C(\c3ccccc3)c3ccc(Cl)cc3)c3ccccc32)c1	22	–	49	24	> 200	35.5	–	–	–
C/C(=C\c1ccc(C(=O)O)cc1)c1ccc2c(c1)C(C)(C)CCC2(C)C	83	–	5.2	4.4	> 200	35.5	–	–	–
O=C(O)c1ccc(N2C(=O)/C(=C\c3ccc(-c4ccc([N+](=O)[O-])cc4)o3)C=C2c2ccccc2)cc1	75	–	6.2	0.36	100	–	18.3	–	–
CC(C)=CC[C@@H](O)C1=CC(=O)c2c(O)ccc(O)c2C1=O	92	–	7.7	–	–	–	–	–	–
Cc1c(-c2ccc(O)cc2)n(Cc2ccc(OCCN3CCCCCC3)cc2)c2ccc(O)cc12	70	–	–	–	–	–	–	–	–
O=C1c2c(O)cccc2Cc2cccc(O)c21 [ANTHRALIN]	93	–	4.5	2.5	–	–	–	–	–
c1ccc(-c2ccc(C(c3ccccc3)n3ccnc3)cc2)cc1 (stereo unspecified) [BIFONAZOLE]	–	–	–	17	–	–	–	–	–
CC(C)(C)[C@H]1CC[C@H](CC2=C(O)C(=O)c3ccccc3C2=O)CC1 [BUPARVAQUONE]	90	–	32	8.2	–	–	–	–	–
Oc1c(I)cc(Cl)c2cccnc12 [CLIOQUINOL]	57	–	–	4.3	–	–	–	–	–
COc1c2ccc(-c3ccccc3)oc-2cc(=O)c1C [DRACORHODIN]	86	–	22	7.7	–	–	–	–	–
Cc1cc(O)c2c(c1)C(=O)c1cc(O)cc(O)c1C2=O [EMODIN]	–	–	6	12.7	–	–	–	–	–
Cc1cc(-c2ccc(/N=N/c3ccc4c(S(=O)(=O)O)cc(S(=O)(=O)O)c(N)c4c3O)c(C)c2)ccc1/N=N/c1ccc2c(S(=O)(=O)O)cc(S(=O)(=O)O)c(N)c2c1O [EVANS BLUE]	64	–	–	0.01	–	–	–	–	–
Cc1cc2c(C(C)C)c(O)c(O)c(C=O)c2c(O)c1-c1c(C)cc2c(C(C)C)c(O)c(O)c(C=O)c2c1O [GOSSYPOL]	92	–	34	0.82	> 200	39.8	–	–	–
O=C1C=C2CC3(O)COc4c(ccc(O)c4O)C3=C2C=C1O (stereo unspecified) [HEMATEIN]	24	–	123	7.6	> 200	–	–	10	–
Cc1cc(O)c2c(=O)c3c(O)cc(O)c4c5c(O)cc(O)c6c(=O)c7c(O)cc(C)c8c1c2c(c34)c(c78)c65 [HYPERICIN]	83	–	0.3	0.15	–	–	–	–	19.3
COC(=O)C1=C(C)NC(C)=C(C(=O)OC(C)(C)CN(C)CCC(c2ccccc2)c2ccccc2)C1c1cccc([N+](=O)[O-])c1 (stereo unspecified) [LERCANIDIPINE]	95	–	4	2.2	> 200	–	–	–	–
COC(=O)C1=C(C)NC(C)=C(C(=O)OCCN2CCN(C(c3ccccc3)c3ccccc3)CC2)C1c1cccc([N+](=O)[O-])c1 (stereo unspecified) [MANIDIPINE 6300]	92	–	2.8	2	> 100	–	–	–	–
O=c1c(O)c(-c2cc(O)c(O)c(O)c2)oc2cc(O)cc(O)c12 [MYRICETIN]	–	–	7.4	–	–	–	–	10	–
Brc1c(Br)c(Br)c2[nH]nnc2c1Br [TETRABROMOBENZOTRIAZOLE]	61	–	–	14.6	–	–	4	–	–
Cc1c(C)c2c(c(C)c1O)CCC(C)(CCCC(C)CCCC(C)CCCC(C)C)O2 (stereo not drawn) [alpha-TOCHOPHEROL]	69	–	1.5	0.079	–	–	–	–	–

— ChEMBL document CHEMBL5029184, “Colloidal Aggregators in Biochemical SARS-CoV-2 Repurposing Screens” (J Med Chem, 2021)
